Cardio protect = myocardial damage modulation in H9c2 cells; H9c2 cardiomyocytes, H2O2 injury protection, ATPLite, 2 h; protection from H2O2 cell death, % at 20 µM; hit rate 0.63% among 360,000;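 active means compounds giving at least 50% protection of heart cells from peroxide-induced death in the single-dose screen, raw or plate-pattern-corrected value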
NR3A LBD binder = modulators (binders) of human NR3A ligand-binding domain; NR3A LBD differential scanning fluorimetry, Tm shift; 0% = protein alone, 100% = glycine-bound protein; Tm shift relative to glycine control, % at 25 µM; AID 1259313; hit rate 2.5% among 340,000;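 active means melting temperature shift of at least 10% of the positive control shift, at one fixed dose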
FAS TE block = blocks the thioesterase domain of human fatty acid synthase; P49327; recombinant FAS-TE, OMFH fluorogenic substrate, fluorescence endpoint; inhibition, % at 15 µM; hit rate 0.67% among 360,000; AID 602261;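 active means compounds whose normalised, plate-corrected inhibition of enzyme fluorescence in the single-dose primary screen is 50% or more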
iPSC survival up = hiPSC single-cell survival enhancement; ATPlite luminescence; 100% = ROCK inhibitor wells, 0% = DMSO; survival enhancement, % at 20 µM; hit rate 0.044% among 360,000; in the data active means survival enhancement above about 18%;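 further: cells exposed to compounds for 16 hours before the ATP read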
SENP1 inh = inhibitors of human SENP1 SUMO protease catalytic domain | Q9P0U3 | recombinant SENP1 catalytic domain, CyPet-SUMO1-YPet FRET cleavage | inhibition, % at 10 µM | hit rate 0.21% among 360,000;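 active means inhibition at least 30% at 10 µM, raw YFP signal under a set limit, fluorescence ratio 0.5 to 1.5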
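Material – human SENP1 catalytic domain · Input – SENP1 enzyme, 20 pM final · Compound dosing – single concentration of 10 µM compound, 0.5% DMSO final · Timing – enzyme reaction for 50 min at room temperature, dark · Measured by – FRET fluorescence in CFP and YFP emission channels · Control set – no-enzyme wells low, DMSO-plus-enzyme wells high control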
Arr AP2 block = inhibitors of human beta-arrestin and AP2 interaction | inhibition, % at 10 µM | FITC-arrestin peptide / GST-AP2 beads, flow cytometry; AP2 beta2 appendage carries R879A mutation | hit rate 0.31% among 340,000;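 active means inhibition above a set limit, near 3 SD of compounds lacking own fluorescence, cut at about 54% in these data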
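test system = AP2 appendage R879A on GSH beads | buffer or medium = PBS plus Tween 20 (0.05%) and BSA (0.1%) | incubation = 12 min plus 1 h, RT | detection = bead flow cytometry, FITC channel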
Large screens that a line does not name were inactive. In the library only some 4% were active in any assay of this set; here they are far more common.

CSc1nnc(Cc2ccc3c(c2)OCO3)o1	none
Cc1ccc2[nH]c(=O)c(C3C(C#N)=C(N)Oc4c3ccc3cccnc43)cc2c1 (configuration not stated)	Cardio protect 64
Clc1ccccc1-c1cnc2sc(NCc3ccc4c(c3)OCO4)nn12	none (no result: NR3A LBD binder, Arr AP2 block)
N#Cc1c(NC(=O)Cn2c(=O)oc3ccccc32)oc(-c2ccccc2)c1-c1ccccc1	NR3A LBD binder 11
COc1ccc(/C=N/NC(=S)Nc2ccccc2)cc1COc1ccc(Br)cc1	NR3A LBD binder 11
COCCN(C(=O)CSc1nnc(-c2ccc(F)cc2)n1N)c1c(N)n(CC(C)C)c(=O)[nH]c1=O	none (no result: NR3A LBD binder, Arr AP2 block)
Cc1ccc(NC(=O)/C(=C\c2ccc([N+](=O)[O-])cc2)NC(=O)c2ccccc2)cc1	iPSC survival up 58.4
CN(Cc1ccccc1)C(=O)CN1CCN(S(=O)(=O)c2ccccc2F)CC1	iPSC survival up 26 (no result: NR3A LBD binder, Arr AP2 block)
N#Cc1c(NC(=S)NC(=O)c2ccccc2)sc2c1CCC2	NR3A LBD binder 11
COc1ccc2c(c1)sc(=NC(=O)CS(=O)(=O)c1ccc(F)cc1)n2C	none
CN(C)S(=O)(=O)c1cccc(NC(=O)CCCc2nc3ccccc3c(=O)[nH]2)c1	none
COc1ccc(-c2noc(N3CCCC(C(=O)Nc4ccccc4F)C3)n2)cc1 (configuration not stated)	NR3A LBD binder 12.8
COC(=O)CSc1nnc(CSc2nc(C)cc(C)n2)n1Cc1ccco1	NR3A LBD binder 14
O=C(NC1CCCCC1)C(c1cccs1)N(Cc1cccs1)C(=O)c1cccs1 (configuration not stated)	none
N#Cc1ccc(C(=O)N2CCCCC2c2cc(C(=O)Nc3ccc4c(c3)OCO4)no2)cc1 (configuration not stated)	none (no result: NR3A LBD binder, Arr AP2 block)
N#Cc1c(NC(=S)NC(=O)Cc2cccs2)sc2c1CCCCC2	NR3A LBD binder 20
Cc1ccc(CNC(=O)CC(C)S(=O)(=O)c2ccc3c(c2)NC(=O)CO3)cc1 (configuration not stated)	none
COc1ccc(OC2(C)CCN(Cc3ccccc3OC(F)F)C2)cc1 (configuration not stated)	none (no result: NR3A LBD binder, Arr AP2 block)
CCOc1ccccc1OCc1nn2c(COc3ccccc3)nnc2s1	NR3A LBD binder 14.2
CC(O)CC(=O)OC[C@]12CC[C@H]3[C@@](C)(CC[C@H]4C(C)(C)CCC[C@]34C)[C@@H]1CC(C1=CC(=O)OC1O)O2 (some centres not stated)	none (no result: NR3A LBD binder, Arr AP2 block)
CCN(CC)c1ccc(C(=C2C=CC(=[N+](CC)CC)C=C2)c2ccccc2)cc1	FAS TE block 82
Cc1ccc(C)c(N2CCN(C(=O)CCc3nc(-c4cccc(Br)c4)no3)CC2)c1	none
O=C(Nc1ccc2nn(-c3ccccc3)nc2c1)c1cccs1	NR3A LBD binder 25.2
O=Cc1ccc(OCc2cccc(C(F)(F)F)c2)cc1O	Cardio protect 68
COc1ccc(-c2noc(N3CCCC(C(=O)Nc4ccc(F)cc4F)C3)n2)cc1 (configuration not stated)	none
Cc1ccc(S(=O)(=O)Nc2ccc(NC(=O)c3cccs3)cc2)cc1	NR3A LBD binder 18
C=CCc1cccc(/C=N/NC(=O)c2ccccc2Br)c1O	Cardio protect 51
CC1(C)OC(c2ccccc2)=C/C(=C/C=C2C(=O)c3ccccc3C2=O)O1	SENP1 inh 95
O=C(/C=C/c1ccccc1)NC(=S)NNC(=O)c1cnccn1	Cardio protect 57
O=C(NCc1ccc(Cl)nc1)c1csc([C@@H]2C[C@H](O)[C@@H](CO)O2)n1	none (no result: NR3A LBD binder, Arr AP2 block)
COc1cccc(-c2cc(C(=O)Nc3c(C)nn(Cc4ccccc4C)c3C)no2)c1	NR3A LBD binder 11
O=C(Nc1ccc2ccccc2c1)c1cccc([N+](=O)[O-])c1	NR3A LBD binder 30
Cc1cc(S(=O)(=O)N2CCCCC2)ccc1OCC(=O)Nc1ccccc1	none
CNc1ncnc2c1ncn2[C@H]1CN(C2CCCC2)C[C@@H](CO)O1	none (no result: NR3A LBD binder, Arr AP2 block)
COc1ccc(C(CC(=O)N2CCCC(C)C2)c2c(OC)cc(OC)c3c(-c4ccccc4)cc(=O)oc23)cc1 (configuration not stated)	NR3A LBD binder 16
CN=C1CC(SC)=C1c1ccc(C)cc1	NR3A LBD binder 19
O=C(Nc1ccc2oc(-c3ccc4ccccc4c3)nc2c1)c1ccc2c(c1)OCCO2	NR3A LBD binder 10
CC(=O)Nc1ccc2c(c1)C(=O)c1ccccc1C2=O	none
CCCCCCCCN1C(=O)[C@H](CC(=O)NCc2ccc(OC)c(OC)c2)C[C@@]2(C(=O)OC)CCCCC=C12	none (no result: Cardio protect, NR3A LBD binder, Arr AP2 block)
CC(=O)Nc1ccc2oc(-c3ccccc3)nc2c1	none
O=C(NCc1ccco1)c1[nH]c(C(F)(F)F)nc1-c1ccccc1	none (no result: NR3A LBD binder, Arr AP2 block)
CCCCN(C=O)c1c(CC)nc2c(OCc3cc(Cl)cc(Cl)c3)cccn12	none (no result: NR3A LBD binder, Arr AP2 block)
CC(=O)Nc1ccc(S(=O)(=O)Nc2cccc(-c3nc4cc(C)ccc4o3)c2)cc1	NR3A LBD binder 16
CCCCn1nnnc1C(c1ccccc1)N1CCN(c2c(Cl)cncc2Cl)CC1 (configuration not stated)	none (no result: Cardio protect, NR3A LBD binder, Arr AP2 block)
COC1=CC(=O)OC(c2cccc(Cl)c2)C1 (configuration not stated)	none (no result: Cardio protect, NR3A LBD binder, FAS TE block, iPSC survival up, Arr AP2 block)
CCOC(=O)N1CCN(C(=O)CSc2nnc(-c3cc(OC)cc(OC)c3)o2)CC1	NR3A LBD binder 11
CCOc1ccccc1NC(=O)C(OC(=O)c1ccc(O)cc1)c1ccccc1 (configuration not stated)	NR3A LBD binder 26
Cc1ccccc1NC(=O)CSc1nnc(CNC(=O)c2ccc3c(c2)OCO3)n1C	none
Cc1cc(NC(c2ccc(Cl)cc2)c2ccc3cccnc3c2O)no1 (configuration not stated)	Cardio protect 58.1
COc1ccc(NC(=S)Nc2ccc(OC(F)F)cc2)cn1	none
COc1ccc(/C=C/c2nc(N)nc(-c3ccccc3O)n2)cc1OC	NR3A LBD binder 28
Nc1nonc1-n1nnc(C(=O)N/N=C/c2ccc(OCc3ccccc3F)cc2)c1CNc1ccccc1	NR3A LBD binder 34
Cn1c(Cl)c(/C=N/OC(=O)c2ccc(Cl)cc2)c2ccccc21	iPSC survival up 22
N#C/C(=C\c1ccccc1C(F)(F)F)C(=O)Nc1ccccc1	none
O=C(NC(=S)N1CC=CCC1)c1ccccc1	none (no result: NR3A LBD binder, Arr AP2 block)
CCOC(=O)CNS(=O)(=O)c1cc(-c2n[nH]c(=O)c3ccccc23)ccc1C	Cardio protect 61
CCc1nc2ccc(C(=O)Nc3cccc(NS(C)(=O)=O)c3)cn2c1N(C)Cc1nccn1C	none (no result: NR3A LBD binder, Arr AP2 block)
C/C(=N\NC(=O)COc1ccccc1-c1ccccc1)c1ccc(O)cc1O	Cardio protect 54.5
CSc1ccccc1C(=O)Nc1ccc2c(c1)CCC2	NR3A LBD binder 10
O=C(NC(=S)Nc1ccc(F)c(Cl)c1)C1CC1	none
CSCCC(NC(=O)c1cccc([N+](=O)[O-])c1)c1nc2ccccc2[nH]1 (configuration not stated)	none
